From publication PMC11577639 (Journal of medicinal chemistry, 2024)
Read-outs that look alike come from different tables or passages of the source.

Tests used:
[1] = tested on: N. fowleri (Nf69 strain, ATCC 30215) trophozoites; experiment: N. fowleri Nf69 dose-response growth inhibition; type: cell-based, Naegleria fowleri
[2] = tested on: Human neuronal SH-SY5Y cells (ATCC CRL-2266); experiment: SH-SY5Y cytotoxicity assay; type: cell-based; settings: Table 3; SH-SY5Y CC50 / Nf69 EC50
[3] = BBB parallel artificial membrane permeation assay; type: in vitro ADME; settings: for BBB PAMPA CNS class: classified against positive and negative controls
In short: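 Porcine polar brain lipid in dodecane coated on filter membrane. Test compound from DMSO stock diluted in PBS pH 7.4 in donor wells, PBS acceptor, room temperature incubation. Donor and filter-well concentrations measured by HPLC. Verapamil, clonidine, hydrocortisone and theophylline as […]. Pe > 15 nm/s scored CNS+, ≤ 15 CNS-.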

Mouse plasma stability = type: in vitro ADME; settings: male, CD-1, mouse
In short: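 Test compound added from DMSO stock to CD-1 mouse plasma (EDTA-K2, ≥20 male donors). Incubated at 37 °C for 0, 10, 30, 60 or 120 min. Protein precipitated with tolbutamide and labetalol in acetonitrile, then shaken and centrifuged. Supernatant diluted in water and analysed by LCMS with internal standard. Enalapril maleate, bisacodyl and procaine HCl as controls.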

Plasma protein binding = type: in vitro ADME; settings: CD-1 mouse
In short: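 96-well equilibrium dialysis against CD-1 male mouse plasma (EDTA-K2), test compound on donor side in triplicate, dialysis buffer on receiver side. Incubated 4 h at 37 °C, 5% CO2, slow shaking. Both sides sampled, diluted in acetonitrile containing tolbutamide, labetalol, metformin and internal standard, centrifuged and analysed by LC-MS/MS. Warfarin as positive control.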

Mouse pharmacokinetics = type: in vivo, female CD-1 mice; settings: female, CD-1, mouse, plasma, iv, 11 mg/kg
In short: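 Female CD-1 mice, n = 3/group. First study: single IV 11.1 mg/kg or PO 10.7 mg/kg (fasted), 10% NMP/20% cremophor EL/70% water, plasma at 0.5, 2, 4, 8, 12 h, brain homogenised in MeOH/PBS at 12 h. Second: fasted, IP 44 mg/kg suspension in 10% DMSO/30% cremophor EL/60% water, plasma at 2 and 4 h. LC-MS/MS, verapamil internal standard. LLOQ 1 ng/mL plasma, 10 ng/g brain.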

[4] = SH-SY5Y cytotoxicity assay; type: cell-based, human; settings: human, SH-SY5Y neuroblastoma cells

CN1CC[C@H]2c3nc4ccc(Cl)cc4c(=O)n3CC[C@H]21 (racemic) [31a, (±)-(3aR,12bR)-9-Chloro-3-methyl-2,3,3a,4,5,12b-hexahydropyrrolo[3′,2′:3,4]pyrido[2,1-b]quinazolin-7(1H)-one]
EC50 ([1]; read-out: EC50, N. fowleri Nf69, tested up to 10 μM): > 10 µM

CN1CCC[C@@H]2c3nc4ccc(C(F)(F)F)cc4c(=O)n3CC[C@H]21 (racemic) [±−15b, (±)-(4aR,13bS)-4-Methyl-10-(trifluoromethyl)-1,2,3,4,4a,5,6,13b-octahydro-8H-[1,6]naphthyridino[5,6-b]-quinazolin-8-one]
SI (selectivity index, CC50/EC50) [2]: >18.2

CN1CCC[C@@H]2c3nc4ccc(Cl)cc4c(=O)n3CC[C@H]21 (racemic) [±−16b]
SI (selectivity index, CC50/EC50) [2]: >20.0

CN1CCC[C@@H]2c3nc4cc(Cl)c(Cl)cc4c(=O)n3CC[C@H]21 (racemic) [±−21b, (±)-(4aR,13bS)-10,11-Dichloro-4-methyl-1,2,3,4,4a,5,6,13b-octahydro-8H-[1,6]naphthyridino[5,6-b]quinazolin-8-one]
SI (selectivity index, CC50/EC50) [2]: >100

CN1CCC[C@@H]2c3nc4ccc(C(F)(F)F)cc4c(=O)n3CC[C@H]21 (single isomer, unassigned) [trans-15b-ent-1]
SI (selectivity index, CC50/EC50) [2]: >80.0

CN1CCC[C@@H]2c3nc4ccc(Cl)cc4c(=O)n3CC[C@H]21 (single isomer, unassigned) [trans-16b-ent-1]
SI (selectivity index, CC50/EC50) [2]: >71.4

COc1cc2nc3n(c(=O)c2cc1Cl)CC[C@H]1[C@H]3CCCN1CC1COC1 (single isomer, unassigned) [trans-57b-ent-2]
BBB PAMPA CNS class [3]: CNS+ (Pe > 15 nm/s = CNS+)
half-life (Mouse plasma stability): > 4.82 h
plasma protein binding (Plasma protein binding): 74% bound
clearance at 12 h (Mouse pharmacokinetics): 40.8 ± 7.6 mL/min/kg

COc1cc2nc3n(c(=O)c2cc1Cl)CC[C@@H]1[C@@H]3CCCN1CC(C)C (single isomer, unassigned) [trans-62b-ent-1]
SI (selectivity index, CC50/EC50) [2]: >32.3

CCCCCCCCCCCCCCCCOP(=O)([O-])OCC[N+](C)(C)C [miltefosine, reference compound]
EC50 ([1]; Naegleria fowleri, ATCC30215): 35.7 ± 9.1 µM

CN1CCC[C@H]2c3nc4ccc(C(F)(F)F)cc4c(=O)n3CC[C@@H]21 [trans-15b-ent-2, (4aS,13bR)-4-Methyl-10-(trifluoromethyl)-1,2,3,4,4a,5,6,13b-octahydro-8H-[1,6]naphthyridino[5,6-b]quinazolin-8-one]
CC50 at 72 h [4]: > 20 µM
SI (selectivity index, CC50/EC50) [2]: >4.7

CN1CCC[C@H]2c3nc4ccc(Cl)cc4c(=O)n3CC[C@@H]21 [trans-16b-ent-2, (4aS,13bR)-10-Chloro-4-methyl-1,2,3,4,4a,5,6,13b-octahydro-8H-[1,6]naphthyridino[5,6-b]quinazolin-8-one]
CC50 at 72 h [4]: > 20 µM
SI (selectivity index, CC50/EC50) [2]: >5.0

CN1CCC[C@H]2c3nc4cc(Cl)c(Cl)cc4c(=O)n3CC[C@@H]21 [trans-21b-ent-2, (4aS,13bR)-10,11-Dichloro-4-methyl-1,2,3,4,4a,5,6,13b-octahydro-8H-[1,6]naphthyridino[5,6-b]quinazolin-8-one]
CC50 at 72 h [4]: > 20 µM
SI (selectivity index, CC50/EC50) [2]: >7.7

COc1cc2nc3n(c(=O)c2cc1Cl)CC[C@@H]1[C@@H]3CCCN1CC1COC1 [trans-57b-ent-1, (4aR,13bS)-10-Chloro-11-methoxy-4-(oxetan-3-ylmethyl)-1,2,3,4,4a,5,6,13b-octahydro-8H-[1,6]naphthyridino[5,6-b]-quinazolin-8-one]
SI (selectivity index, CC50/EC50) [2]: >40.8
BBB PAMPA, Peavg ([3]; averaged data from duplicate runs, 4 h): 18.2 ×10⁻⁶ cm/s
BBB PAMPA CNS class [3]: CNS+ (Pe > 15 nm/s = CNS+)
plasma protein binding (Plasma protein binding): 74% bound
